# Measurements reported in ChEMBL document CHEMBL1148391, “Discovery of 4-substituted pyrrolidone butanamides as new agents with significant antiepileptic activity” (J Med Chem, 2004).
# How the values were obtained:
# Mus musculus [1] = experiment: In vivo dose required to protect 50% audiogenic seizure prone mice against clonic convulsions; format: functional
# In short: (§1)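 Genetically sound-sensitive DBA-derived mice, male or female, 14–28 g, N = 10 per group. Compound given ip 60 min before stimulus at log-spaced doses, generally 1.0 × 10^-5 to 1.0 × 10^-3 mol/kg, with a vehicle control group. After 30 s orientation, a 90 dB, 10–20 kHz tone was given for 30 s. Clonic convulsions were scored. ED50 with 95% confidence limits came from probit analysis.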
# [2] = molecular target: Synaptic vesicle glycoprotein 2A (Rattus norvegicus) (UniProt Q02563); experiment: In vitro inhibitory activity against [3H](2S)-2-[4-(3-azidophenyl)-2-oxopyrrolidin-1-yl]butanamide binding to levetiracetam binding site; design: concentration or dose not given beside the values; details: concentration not given here
# Chain of Synaptic vesicle glycoprotein 2A (Rattus norvegicus) (Q02563 whole entry): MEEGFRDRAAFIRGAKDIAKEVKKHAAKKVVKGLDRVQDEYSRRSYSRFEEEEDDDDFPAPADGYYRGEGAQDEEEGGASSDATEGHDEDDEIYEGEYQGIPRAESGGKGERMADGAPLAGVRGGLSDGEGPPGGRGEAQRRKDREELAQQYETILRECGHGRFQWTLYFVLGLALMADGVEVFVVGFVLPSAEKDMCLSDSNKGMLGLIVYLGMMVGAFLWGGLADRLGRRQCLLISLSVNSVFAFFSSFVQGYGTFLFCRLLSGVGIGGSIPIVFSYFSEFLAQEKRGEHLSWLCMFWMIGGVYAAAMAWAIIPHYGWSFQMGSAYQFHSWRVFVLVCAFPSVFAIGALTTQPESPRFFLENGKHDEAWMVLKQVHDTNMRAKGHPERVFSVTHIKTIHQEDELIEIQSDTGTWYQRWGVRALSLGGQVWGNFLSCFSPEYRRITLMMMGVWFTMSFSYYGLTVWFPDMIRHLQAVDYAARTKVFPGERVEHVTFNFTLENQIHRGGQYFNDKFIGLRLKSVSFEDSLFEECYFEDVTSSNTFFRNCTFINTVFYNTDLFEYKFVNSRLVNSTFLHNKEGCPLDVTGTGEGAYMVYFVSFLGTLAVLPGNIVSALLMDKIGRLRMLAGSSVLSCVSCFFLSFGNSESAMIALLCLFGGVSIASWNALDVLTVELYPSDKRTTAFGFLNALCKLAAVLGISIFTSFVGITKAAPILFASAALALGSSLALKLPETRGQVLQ
# In short: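 Rat cerebral cortex membranes (male Sprague-Dawley, 200–250 g), homogenised in Tris-HCl/sucrose at 4 °C, washed, preincubated 15 min at 37 °C. Binding: 4 °C for 120 min in 50 mmol/L Tris-HCl pH 7.4 with 2 mmol/L MgCl2, 1–2 × 10^-9 mol/L tritiated azidophenyl radioligand, rising test concentrations. Nonspecific binding with 10^-3 mol/L levetiracetam. Rapid filtration, scintillation counting. pIC50 is the mean of two independent determinations.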
# [3] = Half life at 10 mg/kg was determined in rat; format: ADME, organism-based; design: dose 10 mg/kg; details: in vivo
# [4] = Maximum time to achieve peak plasma concentration was determined in rat at 10 mg/kg; format: ADME, organism-based; design: dose 10 mg/kg
# [5] = Total clearance at 10 mg/kg was determined in rat; format: ADME, organism-based; design: dose 10 mg/kg; details: in vivo
# [6] = Oral bioavailability at 10 mg/kg was determined in rat; format: ADME, organism-based; details: in vivo, read-out: Bioavailabiility
# Mus musculus [7] = experiment: In vivo dose required to protect 50% audiogenic seizure prone mice against clonic convulsions; value ranges from 143 to 283; format: functional; in short: as §1
# [8] = Half life at 1 mg/kg was determined in rat; format: ADME, organism-based; design: dose 1 mg/kg; details: in vivo
# [9] = Oral bioavailability at 1 mg/kg was determined in rat; format: ADME, organism-based; details: in vivo, read-out: Bioavailabiility
# [10] = Total clearance at 1 mg/kg was determined in rat; format: ADME, organism-based; design: dose 1 mg/kg; details: in vivo
# [11] = Maximum time to achieve peak plasma concentration was determined in rat at 1 mg/kg; format: ADME, organism-based; design: dose 1 mg/kg
# Mus musculus [12] = experiment: In vivo dose required to protect 50% audiogenic seizure prone mice against clonic convulsions; value ranges from 59 to 281; format: functional; in short: as §1
# Mus musculus [13] = experiment: In vivo dose required to protect 50% audiogenic seizure prone mice against clonic convulsions; value ranges from 102 to 715; format: functional; in short: as §1
Structure (SMILES),ED50 (Mus musculus [1]) [µmol/kg],inhibition [2] [%],also measured
CC[C@@H](C(=O)N(C)O)N1CCCC1=O,1000,,
CCCCCCN(CCCCCC)C(=O)[C@H](CC)N1CCCC1=O,560,< 20,
NC(=O)CN1CCCC1=O [PIRACETAM],10000,,
CC[C@@H](C(N)=O)N1C[C@H](CNS(=O)(=O)c2ccccc2)CC1=O,1000,< 20,
CC[C@@H](C(=O)N(C)OC)N1CCCC1=O,1000,< 20,
CC[C@@H](C(N)=O)N1CC(NC(=O)OC)CC1=O (some centres undefined),540,,
CC[C@@H](C(N)=O)N1C[C@H](CCl)CC1=O,25,,
CC[C@@H](C(=O)NCc1ccccc1)N1CCCC1=O,560,< 30,
CC[C@H](C(N)=O)N1CCCC1=O [LEVITIRACETAM],1000,,
CC[C@@H](C(=O)NN)N1CCCC1=O,1000,,
CCC1CC(=O)N([C@@H](CC)C(N)=O)C1 (some centres undefined),87,,
CC[C@@H](C(=N)NO)N1CCCC1=O,1000,< 20,
CC[C@@H](C(N)=O)N1C[C@H](CN2CCCC2)CC1=O,320,< 20,
CC[C@@H](C(N)=O)N1C[C@H](C(=O)O)CC1=O,1000,< 20,
CC[C@@H](C(=N)S)N1CCCC1=O,1000,< 20,
CC[C@@H](C(N)=O)N1CC(N)CC1=O (some centres undefined),,< 20,
CCC[C@@H]1CC(=O)N([C@@H](CC)C(N)=O)C1 [BRIVARACETAM],14,,half-life [3]: 102 min; Tmax [4]: 30 min; clearance [5]: 4.67 mL/min/kg; bioavailability [6]: 100%
CCCCC1CC(=O)N(C(CC)C(N)=O)C1 (centres undefined),480,,
CCC(C(N)=O)N1CCC(Cc2ccccc2)C1=O (centres undefined),320,< 20,
CCC[C@H](C(N)=O)N1CCCC1=O,1000,,
CCC(C(N)=O)N1CC(C(C)C)CC1=O (centres undefined),360,,

Structure (SMILES),ED50 (Mus musculus [1]) [µmol/kg],inhibition [2] [%],also measured
CC[C@@H](C(N)=O)N1CCCC1=O [LEVETIRACETAM],,,ED50 (Mus musculus [7]): 180 µmol/kg
CC(C)C(C(N)=O)N1CCCC1=O (centres undefined),890,,
CC[C@@H](C(N)=O)N1CC(CC2CC2)CC1=O (some centres undefined),33,,
CCC(C(N)=O)N1CC(Cc2ccccc2)CC1=O (centres undefined),1000,,
CC[C@@H](C(N)=O)N1C[C@H](C)CC1=O,110,,
CC[C@@H](C(N)=O)N1C[C@H](CI)CC1=O,13,,half-life [8]: 120 min; bioavailability [9]: 100%; clearance [10]: 4.8 mL/min/kg; Tmax [11]: 48 min
CC[C@@H](C(=N)N)N1CCCC1=O,1000,,
CC[C@@H](C(N)=O)N1CC(CC(C)(C)C)CC1=O (some centres undefined),1000,,
CC(C)(C(N)=O)N1CCCC1=O,,< 20,
CCC(C(N)=O)N1C[C@H](CO)CC1=O (some centres undefined),,< 20,
CC[C@@H](C(N)=O)N1C[C@H](CBr)CC1=O,180,,
CCCCCC1CCC(=O)N1C(CC)C(N)=O (centres undefined),,< 20,
CCC[C@H]1CC(=O)N([C@@H](CC)C(N)=O)C1,44,,
CC[C@@H](C(=O)NOC)N1CCCC1=O,1000,< 20,
CC(C)(C)[C@@H](C(N)=O)N1CCCC1=O,,< 20,
CC[C@@H](C(=O)O)N1CCCC1=O,3200,< 20,
CC[C@@H](C(N)=O)N1C[C@H](CSC)CC1=O,160,,
CC[C@@H](C(N)=O)N1CCC(CO)C1=O (some centres undefined),,< 20,
CCC(C(N)=O)N1CC(COC)CC1=O (centres undefined),400,,
CCCC1(C)CC(=O)N([C@@H](CC)C(N)=O)C1 (some centres undefined),400,,
CC[C@@H](C(=O)NO)N1CCCC1=O,1000,,

Structure (SMILES),ED50 (Mus musculus [1]) [µmol/kg],inhibition [2] [%],also measured
CC[C@@H](C(N)=O)N1C[C@H](C(N)=O)CC1=O,1000,< 20,
CCOC(=O)[C@H](CC)N1CCCC1=O,,< 20,
CC[C@@H](C(N)=O)N1CCC(C)C1=O (some centres undefined),1000,,
CC[C@@H](C(N)=O)N1C(=O)CCC1C (some centres undefined),1000,,
CCC[C@@H](C(N)=O)N1CCCC1=O,,,ED50 (Mus musculus [12]): 190 µmol/kg
CCCN(C(C)=O)C(CC)C(N)=O (centres undefined),,< 20,
CC[C@@H](C(N)=O)N1C[C@H](C(=O)OC)CC1=O,1000,< 20,
NCCCC(C(N)=O)N1CCCC1=O (centres undefined),,< 20,
CCC(C(N)=O)N1CC(C(F)(F)F)CC1=O (centres undefined),1000,< 20,
CC[C@@H](C(=O)NC)N1CCCC1=O,1800,,
CCCC1(CCC)CC(=O)N([C@@H](CC)C(N)=O)C1,1000,< 30,
C[C@@H](C(N)=O)N1CCCC1=O,,,ED50 (Mus musculus [13]): 504 µmol/kg
CC[C@@H](C(N)=O)N1CCC(C)(CC)C1=O (some centres undefined),1000,< 20,
CC[C@@H](C(N)=O)N1C[C@H](CO[N+](=O)[O-])CC1=O,25,,
CCC(C(N)=O)N1CC(O)CC1=O (centres undefined),1000,< 20,
CC[C@@H](C(N)=O)N1C[C@H](CN=[N+]=[N-])CC1=O,3.6,,
CC[C@@H](C(N)=O)N(C)C(C)=O,1800,,
"CCC(C(N)=O)N1C(=O)CCC1(C)C (single isomer, unassigned)",1000,,
CC[C@@H](C(N)=O)N1C[C@H](CF)CC1=O,370,,
CCCCCCCCN(C(=O)Cc1ccc(Cl)cc1)C(CC)C(N)=O (centres undefined),1000,,
CC[C@@H](C(=O)Nc1ccccc1)N1CCCC1=O,560,< 20,
